Source: PubChem (several laboratories)
CHOP UPR activ – activators of apoptotic CHOP UPR arm, primary screen, cell-based, CHO-CHOP luciferase reporter, luminescence, uHTS. UPR activation; percent of tunicamycin response over DMSO baseline. activation, % at 10 µM. 330,000 tested, 0.34% active. AID 449763, 2010;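 active = at 10 µM dose, activation of 40% or more, normalized to positive control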;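 note: 100% = tunicamycin at 10 µg/mL and 0% = DMSO alone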
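System: CHO-CHOP luciferase reporter cell line | Buffer or medium: F12 medium containing 10% fetal bovine serum | Doses: One dose, 10 µM in 0.5% DMSO | Times: 6 h compound exposure at 37 °C after overnight seeding | Signal: Luciferase luminescence | Read-out: % activation vs tunicamycin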
Jurkat NFkB inh – inhibitors of induced NF-kB luciferase reporter, primary screen, TCR NF-kB activation inhibitor project, cell-based, luminescence, uHTS. inhibition, % at 4 µM. 330,000 tested, 0.53% active. Jurkat, PMA/ionomycin-induced NF-kB luciferase reporter; in the data active = inhibition above about 50%
CHOP inh – inhibitors of CHOP promoter induction, primary screen, cell-based, unfolded protein response, luciferase reporter; inhibition, % at 10 µM; AID 2732, 2010; CHO-K1 CHOP-promoter luciferase, tunicamycin-induced, 15-18 h; 220,000 tested, 3.8% active;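 active = compounds that reduced the stress-induced luciferase reporter signal by more than about 70% of percent inhibition, limit read from the data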;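 note: 0% = tunicamycin plus vehicle and 100% = wells without tunicamycin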
697 NFkB inh – inhibitors of PMA/ionomycin-induced NF-kB reporter, 697 cells, primary screen, B-cell NF-kB inhibitor project, cell-based, luminescence, uHTS; 330,000 tested, 0.33% active; inhibition, % at 4 µM; AID 435022, 2010; 697 B-cell NF-kB luciferase reporter, 16 h; in the data active = inhibition above about 35%
UPR XBP1 act – activators of adaptive XBP1 UPR arm, primary screen, cell-based, CHO-XBP1 luciferase reporter, luminescence, uHTS | IRE1-XBP1 UPR activation; percent of tunicamycin response, DMSO as zero | activation, % at 20 µM | 330,000 tested, 0.33% active;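 active = versus positive control, 20 µM dose yields 30% or more activation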;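 note: 100% = tunicamycin at 10 µg/mL and 0% = DMSO only wells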
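Material: CHO cell line with stable XBP1 luciferase reporter; buffer or medium: F12 medium containing 10% fetal bovine serum; compound: single point, 20 µM final compound, 1% DMSO; incubation: 6 h treatment, 37 °C; measured by: glow luminescence from Steady-Glo reagent; evaluation: activation, % of tunicamycin; control set: tunicamycin high, DMSO low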
* marks the source's active call; other numbers are inactive results; · = no result shown. The entries come from a sample that favours hits as a whole.

SMILES | CHOP UPR activ | Jurkat NFkB inh | CHOP inh | 697 NFkB inh | UPR XBP1 act
CCCNS(=O)(=O)c1ccc(CCC(=O)Nc2cc(Cl)ccc2Oc2ccccc2)cc1 | · | · | 90* | · | ·
COc1ccccc1C(=O)Nc1nc2cc3c(cc2s1)OCO3 | 7 | -134 | -50 | -210 | 5
Cc1onc(-c2ccccc2)c1C(=O)NC(=S)NNC(=O)c1cc(-c2ccc(F)cc2)n[nH]1 | 2 | 20 | 20 | -4 | 0
COc1cc(C(=O)Nc2cccc(-c3nc4cc(C)ccc4o3)c2)cc(OC)c1OC | 5 | -27 | 75* | -69 | 2
COc1ccc2c(c1)C(C)=CC(C)(C)N2S(=O)(=O)c1ccc(C)cc1 | 0 | 39 | -14 | 10 | 24
O=C(CSCc1ccc(Cl)cc1)N/N=C/c1ccc(Cl)cc1Cl | 0 | -16 | 91* | 1 | 0
Cc1nc(N)nc(N)c1/C=C/C(C)(C)c1ccc(Cl)cc1 | · | · | 77* | · | ·
N/C(Cc1ccc([N+](=O)[O-])cc1)=N\OC(=O)c1ccccc1Br | 1 | 3 | 51 | -2 | -1
CN(C)N1C(N)=C(C#N)C(c2ccccc2F)C2=C1CC(C)(C)CC2=O (centres undefined) | 2 | 10 | · | 16 | -2
NC(=O)CC(NC(=O)c1ccccc1)c1ccc(NCCc2ccc(F)cc2)c([N+](=O)[O-])c1 (centres undefined) | 1 | 13 | 92* | -3 | 0
COc1cc(/C=C/C(=O)c2ccc(Cl)s2)cc(OC)c1O | 27 | 8 | 18 | 7 | 1
NS(=O)(=O)c1ccc(N2N=C(c3ccccc3)CC2c2cccc(F)c2)cc1 (centres undefined) | · | · | 83* | · | ·
O=S(=O)(NC1CC1)c1ccc(S(=O)(=O)N2CCN3CCCC3C2)cc1 (centres undefined) | -2 | 4 | 7 | 4 | -2
COc1ccc(NC(=O)CC2C(=O)N(c3ccc(Cl)cc3)C(=S)N2NC(=O)c2cccc(F)c2)cc1 (centres undefined) | 3 | -11 | 84* | -28 | -1
C/C(=N/NC(=O)CNc1ccc(Cl)cc1C)c1ccc(C)cc1 | -2 | 21 | 87* | -1 | 1
Cc1c(CC(=O)O)c(=O)oc2cc(OCc3ccc(Cl)cc3)ccc12 | 1 | -19 | · | -16 | 0
O=C(Nc1cccc(C(=O)Nc2cccc(Br)c2)c1)c1ccccc1 | 2 | -27 | · | -38 | 0
CC(Oc1ccc(Br)cc1)C(=O)NNC(=O)CCN1CCN(c2ccccc2)CC1 (centres undefined) | 1 | 5 | · | 10 | 1
CCOC(=O)c1ccccc1NC(=O)c1n[nH]c(=O)c2ccccc12 | -1 | -13 | 93* | 7 | 3
CCc1cc2c3c(c(=O)oc2cc1O)CCCC3 | -1 | -11 | 90* | 16 | 1
COc1ccc(OC)c(Nc2nc(N(C)c3ccccc3)nc(N)c2[N+](=O)[O-])c1 | -1 | -5 | · | -1 | 10
O=C(Oc1cccc(OC(=O)c2ccco2)c1)c1ccco1 | 0 | -7 | · | 7 | 0
COc1ccc(-c2noc(N3CCC(C(=O)Nc4ccc(F)cc4)CC3)n2)cc1 | 1 | 18 | · | 31 | 2
COc1ccc(Nc2cnn(-c3nc4ccccc4s3)c(=O)c2Cl)cc1 | · | · | 75* | · | ·
COc1ccc(/C=N/n2c(-c3ccco3)nc3ccccc3c2=O)cc1 | 3 | -21 | 80* | -53 | 2
SMILES | CHOP UPR activ | Jurkat NFkB inh | CHOP inh | 697 NFkB inh | UPR XBP1 act
Cc1ccccc1S(=O)(=O)c1c(C)cc(C)n(CC(C)C)c1=O | 0 | 1 | 86* | 9 | 0
COc1cc(/C=N\NC(=O)C(C)(C)O)ccc1OC/C=C/c1ccccc1 | 0 | 12 | · | 27 | 0
Cc1ccc2c(c1)N(C(=O)CCC(=O)Nc1ccccc1Cl)CC(C)O2 (centres undefined) | 0 | -1 | · | 16 | -1
CCCCn1c(=O)c2ccccc2c2ccccc2c1=O | -2 | -5 | 76* | -2 | 1
COc1cccc(N2CCN(C3CC(=O)N(c4ccc(F)c(Cl)c4)C3=O)CC2)c1 (centres undefined) | -2 | -7 | 71* | 11 | -1
Cc1cc(C)cc(-c2nc(-c3ccncc3)no2)c1 | 4 | -39 | 84* | -64 | 7
CC(C)(C)c1csc(NC(=O)Nc2ccccc2)n1 | 6 | -81 | 76* | -118 | 4
COCCOC(=O)c1[nH]c2c(c1C)C(=O)CC(c1ccccc1)C2 (centres undefined) | 1 | 46 | -12 | -16 | 10
CC1(C)CC(=O)C(C2C3=C(CC(C)(C)CC3=O)Oc3ccccc32)C(=O)C1 (centres undefined) | -1 | 3 | 40 | 7 | -3
COC(=O)/C(=C1/Oc2ccc(C(C)(C)C)cc2S1)C(F)(F)F | 4 | -78 | 30 | -73 | -3
Cc1onc(-c2c(F)cccc2Cl)c1C(=O)Nc1nc2c(s1)CCCC2 | 1 | 6 | 84* | 11 | -3
Nc1ncnc2c1ncn2[C@@H]1O[C@H](CNCc2ccc(-c3cc(C(F)(F)F)ccc3Cl)o2)[C@@H](O)[C@H]1O | 1 | · | · | 0 | 3
Cc1nn(C(=O)c2cccs2)c(C)c1CN1C(=O)c2ccccc2C1=O | 4 | -9 | 81* | -29 | 15
COc1ccc(NC(=O)CC2C(=O)N(c3ccc(Cl)cc3)C(=S)N2CCc2ccncc2)cc1 (centres undefined) | 2 | 3 | 93* | 8 | -2
CC(C)c1ccccc1NC(=O)CNCCc1ccc(C(F)(F)F)cc1 | -4 | 6 | 76* | 4 | 2
Cc1ccc(-c2nnc(N3CCC(C)CC3)c3ccccc23)cc1C | 2 | 6 | 90* | 6 | 7
COc1ccc(NC(=O)c2ccc(Br)o2)cc1 | 4 | -64 | -6 | -43 | 3
CC(CC(=O)c1cccs1)CC(=O)c1cccs1 | 3 | -59 | 16 | -24 | 4
Cc1ccc(C)n1-n1cnc2sc3c(c2c1=O)CCCCC3 | -1 | -20 | 34 | -14 | -2
CCOc1cc2c(cc1C(C)(C)C)NC(=O)CS2 | -2 | 5 | 85* | 8 | 0
CC(C)(C)c1ccc(O)c(/C=N\O)c1 | 5 | -16 | 78* | -27 | 2
CC(=O)Nc1ccc(N(C(=O)CNC(=O)c2ccco2)C(C(=O)NC2CCCC2)c2ccco2)cc1 (centres undefined) | 1 | -6 | · | 10 | -2
N#CC1=C(N)Oc2cc(N)ccc2C1c1cccc(F)c1 (centres undefined) | -1 | 47 | · | -38 | -4
